Experimental data as given in article PMC3124385 (Clinical pharmacology and therapeutics, 2011).
Read-outs that look alike come from different tables or passages of the source. Starred links: 1 amine or outer side, 2 acyl side, 3 side chain; linkers in the order of their positions; H or OH if unused. Positions of bridges follow the written chain, without caps; N, C: chain ends. Non-standard residues stand in square brackets, D forms with d. Residues, ends and D or L forms follow the SMILES beside them. *: point of attachment. pTerphenylCO(4''-OnC5H11) = CCCCCOc1ccc(-c2ccc(-c3ccc(C(=O)*)cc3)cc2)cc1; Orn(4R-OH,5R-OH) = O=C([C@H](C[C@@H](O)[C@@H](O)N[*:3])N[*:1])[*:2]; hTyr(3S-OH,4S-OH) = N[C@H](C(=O)O)[C@H](O)[C@@H](O)c1ccc(O)cc1; Pro(3S-OH,4S-Me) = C[C@H]1CN[C@H](C(=O)O)[C@H]1O; Hyp = O=C(O)[C@@H]1C[C@@H](O)CN1

How the values were obtained:
[1] = type: in vivo, human; details: for C24 LD, trough (24 h) concentration after the loading dose / Cmax LD, maximum concentration after loading dose: after 3 mg/kg IV loading dose, day 1, plasma LC-MS/MS
Procedure, shortened: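 IV infusion over 60 min (≤1.1 mg/min): 3 mg/kg loading dose day 1, then 1.5 mg/kg daily up to day 5. Infants got a 20% alcohol-based form and neonates an alcohol-free water-for-injection form. Venous plasma drawn day 1 (predose, end-infusion, 20–24 h) and days 3–5 (predose to 18–24 h), kept at −80°C, assayed by LC-MS/MS (0.05–20.0 μg/ml). Noncompartmental analysis of doses 3–5; AUC by linear trapezoidal rule; CL = dose/AUC.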

[2] = Safety: adverse events and clinical laboratory tests in infants and neonates; type: in vivo, human
[3] = ref [12], cited from earlier work
[4] = ref [10], cited from earlier work
[5] = tested on: cytochrome P450 enzymatic system; details: ref [10]; cited from earlier work

In the case of `CCCCCOc1ccc(-c2ccc(-c3ccc(C(=O)N[C@H]4C[C@@H](O)[C@@H](O)NC(=O)[C@@H]5[C@@H](O)[C@@H](C)CN5C(=O)[C@H]([C@@H](C)O)NC(=O)[C@H]([C@H](O)[C@@H](O)c5ccc(O)cc5)NC(=O)[C@@H]5C[C@@H](O)CN5C(=O)[C@H]([C@@H](C)O)NC4=O)cc3)cc2)cc1` [anidulafungin, Anidulafungin] ({pTerphenylCO(4''-OnC5H11)}-[Orn(4R-OH,5R-OH)]T[Hyp][hTyr(3S-OH,4S-OH)]T[Pro(3S-OH,4S-Me)]; lactam 1-C), the “drug accumulation after multiple anidulafungin doses” value ([1]; comparing trough concentrations after the loading dose and those obtained after multiple doses) is reported as “not apparent”, the Cmax ([1]; human, plasma, iv, 1.5 mg/kg) is reported as 4200 ng/mL and the Cmax ([1]; human, plasma, iv, 3 mg/kg) is reported as 5000 ng/mL. For the same compound, the level at 24 h ([1]; human, plasma, iv, 3 mg/kg) was 2100 ng/mL, the “trend in weight-adjusted clearance (CLss) with changes in postmenstrual age” value ([1]; scatter plot, Figure 3, neonates and infants) was “No trend was observed” and the “C24 LD, trough (24 h) concentration after the loading dose” value (from here on “C24 LD, trough (24 h) concentration”) ([1]; subject 4, neonate) was 2.1 µg/mL. The “Cmax LD, maximum concentration after loading dose” value (from here on “Cmax LD, maximum concentration”) ([1]; subject 4, neonate) was 4000 ng/mL, the “C24 LD, trough (24 h) concentration” value ([1]; subject 6, neonate) was 3.2 µg/mL and the “Cmax LD, maximum concentration” value ([1]; subject 6, neonate) was 5900 ng/mL. The “C24 LD, trough (24 h) concentration” value ([1]; subject 8, neonate) was 1.9 µg/mL, the “Cmax LD, maximum concentration” value ([1]; subject 8, neonate) was 4900 ng/mL and the “C24 LD, trough (24 h) concentration” value ([1]; subject 9, infant) was 2.3 µg/mL. For the same compound, the “Cmax LD, maximum concentration” value ([1]; subject 9, infant) was 7100 ng/mL, the “C24 LD, trough (24 h) concentration” value ([1]; subject 10, infant) was 2.4 µg/mL and the “Cmax LD, maximum concentration” value ([1]; subject 10, infant) was 5000 ng/mL. For the same compound, the “C24 LD, trough (24 h) concentration” value ([1]; subject 11, infant) was 1.9 µg/mL, the “Cmax LD, maximum concentration” value ([1]; subject 11, infant) was 6800 ng/mL and the “subjects who experienced at least one adverse event” value ([2]; eight out of 15 subjects, neonates and infants) was 53%. For the same compound, the “maximum bilirubin level during study drug administration” value ([2]; other infant with worsening hyperbilirubinemia, baseline 9.1 mg/dL) was 10.4 mg/dL, the “AUCss of older children and adults” value ([3]; older children (1.5 mg/kg/day) and adults (100 mg/day)) was 100000 ng·h/mL and the “half life in other pediatric patients” value ([3]; other pediatric patients) was 20 to 24 h. The hepatic metabolism [4, 11] was “lacks significant hepatic metabolism”, the “degradation in the blood” value [4] was “undergoes chemical degradation in the blood” and the renal clearance [4] was “not renally cleared”. For the same compound, the “metabolism by the cytochrome P450 enzymatic system” value [5] was “not metabolized by the cytochrome P450 enzymatic system”.
